Assays:
THP-1 = experiment: Cytotoxicity against human THP1 cells using propidium iodide staining after 72 hrs by flow cytometry; assay type: cell-based; details: THP-1, 72 h
[1] = tested on: Human immunodeficiency virus 2; experiment: Antiviral activity against HIV2 ROD infected in human MT4 cells assessed as inhibition of virus-induced cytopathic effect after 4 days by MTT assay; assay type: functional, organism-based; details: Human immunodeficiency virus 2, ISOLATE ROD, MT4, 96 h
[2] = tested on: Human immunodeficiency virus 1; experiment: Antiviral activity against HIV1 3B infected in human MT4 cells assessed as inhibition of virus-induced cytopathic effect after 4 days by MTT assay; assay type: functional, organism-based; details: Human immunodeficiency virus 1, 3B, MT4, 96 h
[3] = Selectivity index, ratio of IC50 for human THP1 cells to IC50 for chloroquine-resistant Plasmodium falciparum W2; assay type: toxicity, cell-based, THP-1; details: read-out: Selectivity Index
Plasmodium falciparum = experiment: Antiplasmodial activity against chloroquine-resistant Plasmodium falciparum W2 infected in human A+ erythrocytes assessed as inhibition of parasite proliferation after 48 hrs; assay type: functional, organism-based; details: W2, 48 h
Summary of the method: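 W2 parasites were cultured in RPMI 1640 with 25 mM HEPES, 25 mM NaHCO3 and 10% A+ human serum at 2.5% hematocrit, at 37 °C under 10% O2/6% CO2/84% N2. After 48 h exposure without medium change, cells were stained with hydroethidine (0.05 mg/mL in PBS, 20 min, dark, 37 °C). Parasitaemia was read by flow cytometry. IC50 came from three independent experiments.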

[4] = Cytotoxicity against human MT4 cells after 4 days by MTT assay; assay type: cell-based
Summary of the method: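 Uninfected MT-4 cells were run in parallel with the antiviral test under the same conditions: 10⁵ cells/mL, serial compound dilutions from DMSO stocks, 4 days at 37 °C. Viability was read by MTT. CC50 is the concentration that lowers viability of uninfected cells by 50%.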

Compound	IC50 (THP-1) [µM]	IC50 [1] [µM]	IC50 [2] [µM]	selectivity ratio [3]	IC50 (Plasmodium falciparum) [µM]	CC50 at 96 h [4] [µM]
COc1cccc2c1C(=O)c1c(O)c3c(c(O)c1C2=O)C[C@@](O)(C(=O)CO)C[C@@H]3O[C@H]1C[C@H](N)[C@H](O)[C@H](C)O1 [DOXORUBICIN]	0.07	–	–	–	–	–
COc1ccc(-c2cc(=O)c3cc(N)ccc3o2)cc1	124	240	240	3.5	35	240
COc1ccc(-c2oc3ccc(NC(C)=O)cc3c(=O)c2O)cc1	9	98.7	98.7	–	> 9	98.7
COc1cccc(-c2oc3ccc(NC(C)=O)cc3c(=O)c2O)c1	50	33.3	33.3	–	50	33.3
CC(=O)Nc1ccc2oc(-c3ccccc3F)c(O)c(=O)c2c1	47	171	171	–	> 47	171
COc1cccc(-c2cc(=O)c3cc(NC(C)=O)ccc3o2)c1	10	> 404	> 404	–	> 10	> 404
CC(=O)Nc1ccc(O)c(C(=O)/C=C/c2cccc(C(F)(F)F)c2)c1	8.4	32.1	32.1	–	11.3	32.1
CC(=O)Nc1ccc2oc(-c3ccccc3)cc(=O)c2c1	97	184	184	–	> 50	184
Nc1ccc2oc(-c3cccc(C(F)(F)F)c3)cc(=O)c2c1	34	138	138	–	> 34	138
COc1ccccc1-c1oc2ccc(N)cc2c(=O)c1OC	116	229	229	15.1	7.7	229
Nc1ccc2oc(-c3ccc(F)cc3)cc(=O)c2c1	10	264	264	–	> 10	264
Nc1ccc2oc(-c3ccccc3F)cc(=O)c2c1	44	283	284	–	> 44	283
CC(=O)Nc1ccc2oc(-c3cccc(C(F)(F)F)c3)cc(=O)c2c1	50	10	10	–	50	10
CC(=O)Nc1ccc2oc(-c3ccccc3)c(O)c(=O)c2c1	36	64.7	64.7	–	> 36	64.7
Nc1ccc2oc(-c3ccc(F)cc3)c(O)c(=O)c2c1	4	92.6	92.6	–	> 4	92.6
CC(=O)Nc1ccc2oc(-c3ccc(C(F)(F)F)cc3)c(O)c(=O)c2c1	> 50	7.3	7.3	–	> 50	7.3
CC(=O)Nc1ccc(O)c(C(=O)/C=C/c2ccc(F)cc2)c1	68.8	41.1	41.1	4.1	16.9	41.1
CC(=O)Nc1ccc(O)c(C(=O)/C=C/c2ccccc2)c1	85.5	49.8	49.8	5.4	15.9	49.4
COc1ccccc1-c1oc2ccc(N)cc2c(=O)c1O	102	222	222	2.2	46	222

Compound	IC50 (THP-1) [µM]	IC50 [1] [µM]	IC50 [2] [µM]	selectivity ratio [3]	IC50 (Plasmodium falciparum) [µM]	CC50 at 96 h [4] [µM]
CC(=O)Nc1ccc2oc(-c3ccc(F)cc3)cc(=O)c2c1	22	203	203	–	> 22	203
CC(=O)Nc1ccc(O)c(C(=O)/C=C/c2ccccc2F)c1	> 125	33.8	33.8	> 10.2	12.3	33.8
CC(=O)Nc1ccc2oc(-c3cccc(F)c3)c(O)c(=O)c2c1	36	26.5	26.5	–	> 36	26.5
COc1ccc(-c2cc(=O)c3cc(NC(C)=O)ccc3o2)cc1	74	226	226	–	> 50	226
CC(=O)Nc1ccc2oc(-c3ccc(C(F)(F)F)cc3)cc(=O)c2c1	10	330	330	–	> 10	330
COc1c(-c2ccc(C(F)(F)F)cc2)oc2ccc(NC(C)=O)cc2c1=O	> 125	332	332	> 3.2	39	332
Nc1ccc2oc(-c3cccc(F)c3)c(O)c(=O)c2c1	30	35.3	35.3	–	> 30	35.3
CC(=O)Nc1ccc2oc(-c3ccc(F)cc3)c(O)c(=O)c2c1	26	34.1	34.1	–	> 26	34.1
COc1ccccc1-c1cc(=O)c2cc(NC(C)=O)ccc2o1	50	226	226	–	> 50	226
Nc1ccc2oc(-c3ccccc3F)c(O)c(=O)c2c1	38	44.5	44.5	–	> 38	44.5
COc1cccc(-c2oc3ccc(N)cc3c(=O)c2O)c1	2	40.8	40.8	–	> 2	40.8
Nc1ccc2oc(-c3ccc(C(F)(F)F)cc3)cc(=O)c2c1	1.9	273	273	–	> 1.9	273
Nc1ccc2oc(-c3cccc(C(F)(F)F)c3)c(O)c(=O)c2c1	2	8.1	8.1	–	> 2	8.1
COc1cccc(-c2oc3ccc(NC(C)=O)cc3c(=O)c2OC)c1	5	369	369	–	> 5	369
Nc1ccc2oc(-c3ccc(C(F)(F)F)cc3)c(O)c(=O)c2c1	> 125	3.9	3.9	–	> 50	3.9
COc1ccc(-c2oc3ccc(N)cc3c(=O)c2O)cc1	29	239	239	–	> 29	239
Nc1ccc2oc(-c3ccccc3)cc(=O)c2c1 [6-AMINOFLAVONE]	36	209	209	–	> 36	209
Nc1ccc2oc(-c3ccccc3)c(O)c(=O)c2c1	27	216	216	–	> 27	216
CC(=O)Nc1ccc2oc(-c3cccc(C(F)(F)F)c3)c(O)c(=O)c2c1	1	5.7	5.7	–	> 1	5.7

Reference: ChEMBL document CHEMBL1212869, “Anti-HIV and antiplasmodial activity of original flavonoid derivatives” (Bioorg Med Chem, 2010)
